Screens (PubChem BioAssay)
M5 PAM: human M5 muscarinic receptor positive allosteric modulators, primary screen, CHO-K1 cells, Fluo-8 calcium fluorescence; CHO-K1 hM5, ACh EC20 PAM; 0% = ACh EC20, 100% = ACh EC100; activation, % at 3 µM; AID 624038, 2012; hit rate 0.3% among 360,000;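 active means activation above the run cutoff, the mean activation of all test compounds plus 3 SD, cut at about 18% in these data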
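Measured by: Fluo-8 calcium fluorescence; material: human M5 receptor in CHO-K1 cells; schedule: Post-acetylcholine fluorescence recording 140 s; benchmarks: low control EC20 acetylcholine (0%), high control EC100 acetylcholine (100%); read-out: Max/basal fluorescence ratio as % of EC20–EC100 ACh window; compound: single dose, 3 µM nominal final test concentration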
CHRM4 antagonist: human M4 muscarinic receptor antagonists, primary screen, CHO cells, Fluo-8 calcium fluorescence. CHO-hM4 cells, ACh EC80. hit rate 0.73% among 360,000. Muscarinic acetylcholine receptor M4 (Homo sapiens), P08173. inhibition, % at 3 µM;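 active means inhibition above its plate's cutoff, the mean inhibition of sample wells plus 3 SD, cut at about 27% in these data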
Target sequence (P08173 whole entry, looked up): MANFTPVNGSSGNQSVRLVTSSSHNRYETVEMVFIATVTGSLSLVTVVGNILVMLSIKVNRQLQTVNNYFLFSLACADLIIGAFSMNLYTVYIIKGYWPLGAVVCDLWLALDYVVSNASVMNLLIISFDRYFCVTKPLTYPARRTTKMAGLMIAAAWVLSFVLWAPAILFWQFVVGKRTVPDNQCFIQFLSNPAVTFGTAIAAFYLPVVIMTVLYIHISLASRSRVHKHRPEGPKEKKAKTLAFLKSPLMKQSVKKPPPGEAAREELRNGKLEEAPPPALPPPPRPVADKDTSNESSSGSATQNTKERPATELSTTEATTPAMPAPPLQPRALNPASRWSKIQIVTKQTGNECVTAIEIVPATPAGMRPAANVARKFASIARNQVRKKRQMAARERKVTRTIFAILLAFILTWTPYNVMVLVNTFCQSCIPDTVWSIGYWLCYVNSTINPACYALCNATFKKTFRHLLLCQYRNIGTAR
CHRM5 agonist: human M5 muscarinic receptor agonists, primary screen, CHO-K1 cells, Fluo-8 calcium fluorescence | Muscarinic acetylcholine receptor M5 (Homo sapiens), P08912 | CHO-K1 hM5 cells; 0% DMSO wells, 100% maximal acetylcholine response | activation, % at 3 µM | hit rate 0.19% among 360,000 | AID 624037, 2012;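 active means activation above the run's mean over test compounds plus 3 SD, cut at about 23% in these data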;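 further: signal is peak over basal fluorescence ratio across the kinetic read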
CHRM4 agonist: human M4 muscarinic receptor agonists, primary screen, CHO-K1 cells, Fluo-8 calcium fluorescence; CHO-K1 hM4/Gqi5; vehicle 0%, full acetylcholine response 100%; AID 624127, 2012; activation, % at 3 µM; hit rate 0.14% among 360,000;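 active means activation above the run mean over all test wells plus 3 SD, cut at about 32% in these data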;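 further: peak over basal fluorescence ratio per well then scaled between controls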
CHRM5 antagonist: human M5 muscarinic receptor antagonists, primary screen, CHO cells, Fluo-8 calcium fluorescence; Muscarinic acetylcholine receptor M5 (Homo sapiens), P08912; CHO-hM5 cells, ACh EC80; inhibition, % at 3 µM; hit rate 0.59% among 360,000; AID 624040, 2012;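 active means inhibition above a per-plate cutoff, the mean of that plate's test compounds plus 3 SD, cut at about 27% in these data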
CHRM4 PAM: human M4 muscarinic receptor positive allosteric modulators, primary screen, CHO-K1 cells, Fluo-8 calcium fluorescence; CHO-K1 hM4/Gqi5, ACh EC20; 0% = ACh EC20, 100% = maximal ACh; activation, % at 3 µM; hit rate 0.4% among 360,000;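 active means activation above its plate's cutoff, the mean activation of sample wells plus 3 SD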
A number is an active result; – = inactive. Shown are actives, neighbours in structure and some others; about 1.8% of the full set was active somewhere.

SMILES	M5 PAM	CHRM4 antagonist	CHRM5 agonist	CHRM4 agonist	CHRM5 antagonist	CHRM4 PAM
COc1ccc(Br)cc1C(=O)NCc1cccnc1	–	–	–	–	–	–
C[C@H](OC(=O)c1[nH]cnc1C(=O)N1CCN(C(=O)OC(C)(C)C)CC1)c1ccccc1	–	–	–	–	–	–
COc1ccc(/C=C2\CCc3c2nc2ccccc2c3C(=O)O)cc1OC	–	–	–	–	–	–
Cc1c2cnn(CC(=O)NCCCN3CCCCC3)c(=O)c2c(C)n1Cc1ccccc1	–	–	–	–	–	–
O=C(NC1CCCC1)C1c2ccccc2OCC(=O)N1Cc1ccc2c(c1)OCO2 (configuration not stated)	–	–	–	–	–	–
COc1ccc2[nH]c(=O)c(CNc3cc(C)ccc3C)cc2c1	–	–	–	–	–	–
CCn1ncc(CN2CCCC(C(=O)c3cccc(OC(C)C)c3)C2)c1C (configuration not stated)	–	38	–	–	29	–
Cc1ccc(S(=O)(=O)N2CCOC2CNC(=O)C(=O)NCC(C)C)cc1 (configuration not stated)	–	–	–	–	–	22
Cc1nn(-c2cc(C(F)(F)F)ccc2Cl)c2nc(C(Cl)(Cl)Cl)[nH]c(=O)c12	19	–	–	–	–	–
CC(=O)N(C)c1nnc(-c2ccccn2)s1	–	–	–	–	–	–
Cc1ccc(S(=O)(=O)Nc2ccc3nc(C)sc3c2)cc1	–	–	–	–	30	–
CS(=O)(=O)c1ccc2nc(NC(=O)c3ccc(Cn4cc(Br)cn4)o3)sc2c1	–	–	–	–	28	–
CC(C)c1cccc(C(C)C)c1NC(=O)c1ccc(-c2cc(Cl)ccc2Cl)o1	–	–	–	–	–	–
Nc1nc(Nc2ccccc2F)sc1C(=O)c1ccccc1	–	–	28	–	–	–
COc1ccc2c3c([nH]c2c1)[C@H]1C[C@H]2[C@H](C[C@@H](O)[C@H](OC)[C@H]2C(=O)O)CN1CC3	–	46	–	–	–	–
O=C(O)c1ccccc1N(c1ccccc1)c1ccccc1	–	–	–	–	–	–
CN(CC(=O)Nc1ccc(C#N)cc1)CC(=O)Nc1ccc(N2CCOCC2)cc1	–	–	–	–	–	–
CCc1cc(-c2n[nH]c(=S)n2-c2ccccc2C)cs1	–	–	–	–	–	31.0
CCOc1cc(/C=C2\COc3ccccc3C2=O)cc(Br)c1OCC(=O)N(C)C	–	29	–	–	–	–
O=C(CSc1nc(=O)[nH]c2c1CCCC2)Nc1ccc(F)cc1F	–	–	–	–	–	22
Oc1c(Br)cc(Br)cc1C=Nc1cccc2ncccc12	–	–	–	–	–	–
Cc1c(NC(=O)c2cc(-n3cnnc3)ccc2Cl)cccc1-c1nc2ccccc2s1	–	–	–	–	–	–
O=C(c1ccc2c(c1)OCO2)C1CCCN(Cc2ccccc2OC(F)F)C1 (configuration not stated)	–	40	–	–	–	–
CC(C)c1ccc(S(=O)(=O)Nc2ccc(SC(F)F)cc2)cc1	–	28	–	–	–	–
CC1(C)CN(C(=S)Nc2ccc(F)cc2F)C1=O	–	–	–	–	–	–
O=C1CCCN1CCCNCC(=O)N1c2ccccc2Sc2ccccc21	–	52	–	–	35	–
